Only some compounds are listed: those with a hit (about 1.9% of all), similar ones and a draw of the others.
ABHD5-PLIN5 inh: inhibitors of human ABHD5-perilipin-5 interaction; 360,000 compounds, 0.78% hits; inhibition, % at 4 µM; Split G. princeps luciferase complementation, luminescence, 4 h; Q00G26+Q8WTS1;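 active = inhibition above the mean inhibition across every tested compound plus 3 SD, cut at about 22% in these data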;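 note: 0% = DMSO only wells and the 100% control is not disclosed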
Rad51 HR inh: blocks human Rad51 in homologous recombination; Q06609; hRad51 DNA strand exchange, fluorescence dequenching; inhibition, % at 10 µM; 200,000 compounds, 0.085% hits;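 active = inhibition above 40% at the single screening dose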;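 note: 0% = DMSO control wells and 100% = blanks with heterologous ssDNA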
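Read-out basis: percent inhibition relative to plate controls and blanks / Assay system: human Rad51 nucleoprotein filaments preassembled on unlabelled ssDNA / Timing: filaments 15 min 37 °C, then compound 30 min / Control set: per-plate controls and blanks / Technique: fluorescence dequenching at 485/520 nm / Compound: 10 µM final, single point / Also added: Fluorescein- and BHQ1-tagged 47-mer duplex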
TAG inh: triacylglycerol accumulation inhibition. H9c2 cells, Nile Red lipid (TAG) fluorescence; cells loaded with 200 µM oleic acid. inhibition, % at 12.5 µM. 230,000 compounds, 0.66% hits. AID 651582;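 active = pattern-corrected inhibition of lipid staining of at least 50% with the nuclear-stain viability signal not falling by more than 50%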;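 note: 0% = DMSO wells and 100% = triacsin C control wells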
GAA850 FXN act: increases GAA850 frataxin promoter reporter activity | HEK293 lucGAA850 FXN promoter luciferase reporter, 24 h; percent of 10 µM SAHA response | activation, % at 6 µM | 360,000 compounds, 0.56% hits;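 active = activation above the average of all compounds screened plus 3 SD, cutoff fixed separately per campaign, cut at about 7.5% in these data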;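 note: 0% = DMSO wells and 100% = 10 µM SAHA wells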
HIF act: HIF pathway transcriptional activation; U2OS HRE-luciferase reporter, luminescence; normalized: DMSO 0%, desferrioxamine 100%; activation, % at 7.5 µM (by protocol); 300,000 compounds, 0.32% hits;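 active = mean activation of at least 10% of the iron chelator positive control signal, with at least half of replicates also reaching 10%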
Hsp70 act: switches on Hsp70 transcription; HeLa Hsp70 promoter luciferase reporter, luminescence; scaled: vehicle 0, proteasome-inhibitor control 100%; activation, % at 10 µM; 200,000 compounds, 0.04% hits; AID 1203;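 active = activation above the mean across all tested compounds plus 3 SD, cutoff set per campaign, cut at about 5.5% in these data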;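 note: 100% = MG132 at 30 µM as the positive control and 0% = DMSO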
An asterisk follows results filed as active; nt = not tested or not shown.

SMILES	ABHD5-PLIN5 inh	Rad51 HR inh	TAG inh	GAA850 FXN act	HIF act	Hsp70 act
CC(=O)OC1N=C(c2ccccc2Cl)c2cc(Br)ccc2NC1=O (stereo unspecified)	-4	25	-2	0	0	nt
COc1cc2c(cc1OC)-c1c3c(cc4c1[C@@H](C2)N(C)CC4)OCO3	3	2	53*	0	-1	0
COc1cccc(NP2(=O)OCC(C)([N+](=O)[O-])CO2)c1 (stereo unspecified)	8	nt	-14	1	nt	nt
CC(C)Cc1nnc(NC(=O)CCC(=O)N2CCC3(CC2)OCCO3)s1	-9	nt	-6	0	21*	nt
Cc1cccc(-n2c(/C=C/c3ccccn3)nc3ccccc3c2=O)c1	5	nt	6	1	-1	nt
CCOc1ccc(-n2c(O)c(C=NCCCn3ccnc3)c(=O)[nH]c2=O)cc1	-2	-7	0	-2	1	-1
c1cc2c(cc1-c1ccc3c(c1)OCO3)CNCc1cnnn1-2	4	nt	nt	nt	nt	nt
CC(=O)OC1(c2ccccc2)CCN(C)C(C)C1C (stereo unspecified)	4	1	-1	2	0	0
O=C(O)C1=CC2c3ccccc3C1c1ccccc12	-1	nt	9	0	-2	nt
C=CCn1c(O)c(C(C)=NCCN2CCN(C(=S)NC)CC2)c(=O)[nH]c1=O	-8	nt	14	1	0	nt
C[N+]1(CC(COCc2ccccc2)OC(=O)Cc2ccccc2)CCOCC1 (stereo unspecified)	3	nt	7	2	-2	0
O=C(Nc1ccc2ccccc2c1)N1C[C@H]2C[C@@H](C1)c1cccc(=O)n1C2	2	nt	-12	2	0	nt
O=P(OCC(F)(F)C(F)F)(N1CCOCC1)N1CCOCC1	8	89*	14	1	0	0
CCN1/C(=C\C=C\C2=[N+](CC)c3ccccc3C2(C)C)C(C)(C)c2ccccc21	46*	nt	-259	-15	-3	0
NC(N)=Nc1ccc2[nH]c3c(c2c1)C[C@@]1(O)[C@H]2Cc4ccc(O)c5c4[C@@]1(CCN2CC1CC1)[C@H]3O5	12	nt	4	11*	nt	nt
COc1ccc(Cn2c(N)c(C(=O)NCc3ccco3)c3nc4ccccc4nc32)cc1	22*	nt	nt	0	0	0
CCOP(=O)(CCP(=O)(OCC)OCC)OCC.C[CH2][Sn]([Cl])([Cl])[CH2]C	78*	nt	109	-10	nt	nt
CC[C@@H]1c2ccccc2[C@@H]2CC[C@H]1N2c1ccccc1	-13	nt	nt	nt	nt	nt
O=C(c1ccc(F)cc1)N1CCC2(CC1)OCCO2	-1	nt	-2	0	-2	nt
CCCCCCC(=O)N/N=C/c1c(O)n(C(C)CC)c(=S)[nH]c1=O (stereo unspecified)	3	13	5	0	nt	nt
COc1ccc(C)cc1NC(=O)N1CCC2(CC1)OCCO2	-7	nt	8	1	0	0
Cc1cccc(OCCn2cccc2/C=C2/C(=O)NC(=O)N(Cc3ccco3)C2=O)c1	12	4	-4	1	592*	nt
Cc1cccc(N2C(=O)NC(=O)/C(=C/c3ccc(N4CCOCC4)cc3)C2=O)c1	22*	-3	-3	1	-1	0
CCOc1cc(/C=C2/C(=O)NC(=O)N(c3ccc(CC)cc3)C2=O)ccc1OC(=O)c1cccs1	22*	1	nt	0	0	0
O=c1c2ccccc2nc(-c2ccc(Cl)cc2Cl)n1-c1nccs1	5	nt	nt	2	0	0
SMILES	ABHD5-PLIN5 inh	Rad51 HR inh	TAG inh	GAA850 FXN act	HIF act	Hsp70 act
COc1cccc(C2CCN(CC(=O)Nc3cc(Cl)ccc3OC)CC2O)c1 (stereo unspecified)	-7	nt	nt	-1	1	nt
CN(C)P1(=O)N(C)CCN1C	4	nt	nt	nt	nt	nt
Cc1cccc(N=C2c3cc([N+](=O)[O-])ccc3-c3c2cc([N+](=O)[O-])cc3[N+](=O)[O-])c1	22*	nt	62*	0	nt	nt
COc1cccc(N2C(=O)/C(=C/c3ccc(C)o3)C(=O)NC2=S)c1	6	nt	nt	1	0	nt
COC(COC(N)=O)C1=C(N2CC2)C(=O)C(C)=C(N2CC2)C1=O (stereo unspecified)	-22	nt	60*	-5	nt	nt
CC(C)n1c(O)c(C2c3cc(Cl)ccc3Oc3[nH]c(=O)n(C(C)C)c(=O)c32)c(=O)[nH]c1=O (stereo unspecified)	37*	8	4	5	0	nt
CC(C)=CCSc1nnc([C@@H](N)Cc2c[nH]c3ccccc23)o1	-2	-1	nt	1	18*	0
O=C(NCCN1CCOCC1)c1ccc(Cl)nc1	2	40*	0	0	0	nt
C=C(C=O)CC1CC(O)[C@]2(C)OC3CC4OC5C[C@]6(C)O[C@]7(C)CCC8OC9C[C@]%10(C)OC%11C(C)=CC(=O)OC%11CC%10OC9C[C@@H](C)C8OC7CC6O[C@]5(C)CC5OC5C4OC3CC2O1 (stereo partly specified)	22*	3	118	0	-1	1
CN1C(=O)/C(=C/c2cccn2-c2ccc3ccccc3c2)C(=O)NC1=S	7	17	-5	1	0	0
CC[C@@H](O)C[C@H]1CCC[C@@]2(C[C@@H]3OC(=O)/C=C/[C@@](C)(O)[C@@H](O)[C@H](C)[C@@H](O)[C@H](OC4CCC(N(C)C)C(C)O4)[C@@H](O)[C@](C)(O)CCCCC/C=C/[C@@H]4CC(C)(C)O[C@@]4(O)C[C@H](O2)[C@H]3C)O1 (stereo partly specified)	3	nt	58*	-10	nt	nt
CCC(=O)OC1(c2ccccc2)C(C)CN(C)CC1C (stereo unspecified)	-2	nt	2	1	0	0
O=[N+]([O-])/C=C/c1c(Cl)cccc1Cl	22*	nt	107	9.0*	nt	nt
COc1ccc(OC)c(NC2=NCCCS2)c1	0	5	-3	0	37*	0
O=C(O)c1cc[c]([Hg][Cl])cc1	82*	nt	14	6	nt	nt
COc1cccc(C(=O)C2CCCN(Cc3ccc4nsnc4c3)C2)c1 (stereo unspecified)	-4	nt	1	-1	243*	0
COC1=C(C)C(=O)C2=C(C1=O)C(CO)N1C(C#N)C3CC4C(C1C2N1CCOC41)N3C (stereo unspecified)	-6	nt	83*	-15	nt	nt
CCCCCn1c(N)c(C(=O)NCCN2CCOCC2)c2nc3ccccc3nc21	5	-2	17	0	0	0
O=c1[nH]c(=O)n(-c2cccc(F)c2)c(O)c1/C=C1\C=Nc2ccccc21	16	nt	nt	0	0	nt
CCCCC1(CCCC)C(=O)NC(=Nc2cccc(C)c2)NC1=O	0	-2	-13	-3	-1	0

Screens: PubChem BioAssay, several laboratories
